# Columns and labels:
# [1] = Selectivity index, ratio of CC50 for human HepG2.2.15 cells to IC50 for HBV infected in human HepG2.2.15 cells assessed as inhibition of viral e antigen production; assay type: functional
# Outline: (§1)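 Selectivity index was calculated as CC50 (HepG 2.2.15 cytotoxicity) divided by IC50 for the given marker (HBV DNA replication, HBeAg or HBsAg), all measured in HepG 2.2.15 cells.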
# [2] = system: Hepatitis B virus; assay: Antiviral activity against HBV infected in human HepG2.2.15 cells assessed as inhibition of viral DNA replication; assay type: functional, organism-based; details: HepG2 2.2.15
# Outline: (§2)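 Assayed in HBV-producing HepG 2.2.15 cells, with tenofovir as positive control. HBsAg, HBeAg and HBV DNA replication were each measured, and IC50 was taken as the compound concentration giving 50% inhibition of the given marker.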
# [3] = Cytotoxicity against human HepG2.2.15 cells; assay type: cell-based, HepG2 2.2.15
# Outline: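 Cytotoxicity was tested in HepG 2.2.15 cells alongside the anti-HBV assay. CC50 was taken as the compound concentration required to destroy 50% of the cells.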
# [4] = Selectivity index, ratio of CC50 for human HepG2.2.15 cells to IC50 for HBV infected in human HepG2.2.15 cells assessed as inhibition of viral surface antigen production; assay type: functional; outline: as §1
# [5] = system: Hepatitis B virus; assay: Antiviral activity against HBV infected in human HepG2.2.15 cells assessed as inhibition of viral e antigen production; assay type: functional, organism-based; details: HepG2 2.2.15; outline: as §2
# [6] = Selectivity index, ratio of CC50 for human HepG2.2.15 cells to IC50 for HBV infected in human HepG2.2.15 cells assessed as inhibition of viral DNA replication; assay type: functional; outline: as §1
# [7] = system: Hepatitis B virus; assay: Antiviral activity against HBV infected in human HepG2.2.15 cells assessed as inhibition of viral surface antigen production; assay type: functional, organism-based; details: HepG2 2.2.15; outline: as §2
Compound,Ratio CC50/IC50 [1],IC50 [2] [µM],CC50 [3] [µM],Ratio CC50/IC50 [4],IC50 [5] [µM],Ratio CC50/IC50 [6],IC50 [7] [µM]
CCCC(=O)O[C@H]1C[C@@H]2C(=CC[C@@H]3[C@@]2(C)C(=O)C[C@]2(C)[C@@H]([C@@](C)(O)C(=O)CCC(C)(C)OC(C)=O)[C@H](O)C[C@@]32C)C(C)(C)[C@@H]1O,<1,6.1,12.4,<1,> 12.4,2,> 12.4
COc1cccc(/C=C/C(=O)O[C@H]2C[C@@H]3C(=CC[C@@H]4[C@@]3(C)C(=O)C[C@]3(C)[C@@H]([C@@](C)(O)C(=O)CCC(C)(C)OC(C)=O)[C@H](OC(=O)/C=C/c5cccc(OC)c5)C[C@@]43C)C(C)(C)[C@@H]2OC(=O)/C=C/c2cccc(OC)c2)c1,–,51.2,> 719,–,> 719,>14,> 719
CCC(=O)O[C@H]1C[C@@H]2C(=CC[C@@H]3[C@@]2(C)C(=O)C[C@]2(C)[C@@H]([C@@](C)(O)C(=O)CCC(C)(C)OC(C)=O)[C@H](OC(C)=O)C[C@@]32C)C(C)(C)[C@@H]1OC(=O)CC,–,19,> 650,–,> 650,>34.2,> 650
CCOCC(=O)O[C@H]1C[C@@H]2C(=CC[C@@H]3[C@@]2(C)C(=O)C[C@]2(C)[C@@H]([C@@](C)(O)C(=O)CCC(C)(C)OC(C)=O)[C@H](OC(=O)COCC)C[C@@]32C)C(C)(C)[C@@H]1OC(=O)COCC,–,10,> 560,–,> 560,>55.8,> 560
CCC(=O)O[C@H]1C[C@@H]2C(=CC[C@@H]3[C@@]2(C)C(=O)C[C@]2(C)[C@@H]([C@@](C)(O)C(=O)CCC(C)(C)OC(C)=O)[C@H](O)C[C@@]32C)C(C)(C)[C@@H]1OC(=O)CC,>1,7.2,> 596,>60,596,>83.4,9.9
CC(=O)O[C@H]1C[C@H]2[C@]3(C)C(=O)C[C@]4(C)[C@@H]([C@@](C)(O)C(=O)CCC(C)(C)OC(C)=O)[C@H](OC(C)=O)C[C@@]4(C)[C@@H]3C[C@@H](O)[C@@]2(OC(=O)c2cccc(Cl)c2)C(C)(C)[C@@H]1OC(C)=O,>3.2,> 1050,> 1050,>5.9,327,–,178
COCC(=O)O[C@H]1C[C@H]2[C@]3(C)C(=O)C[C@]4(C)[C@@H]([C@@](C)(O)C(=O)CCC(C)(C)OC(C)=O)[C@H](OC(=O)COC)C[C@@]4(C)[C@@H]3C[C@@H](O)[C@@]2(OC(=O)c2cccc(Cl)c2)C(C)(C)[C@@H]1OC(=O)COC,–,> 1740,> 1740,–,> 1740,–,> 1740
CC(=O)OC(C)(C)CCC(=O)[C@](C)(O)[C@H]1[C@H](O)C[C@@]2(C)[C@@H]3C[C@H]4O[C@@]45[C@@H](C[C@H](O)[C@@H](O)C5(C)C)[C@]3(C)C(=O)C[C@]12C,–,11.6,> 1740,–,> 1740,>150.5,> 1740
CCOCC(=O)O[C@H]1C[C@H]2[C@]3(C)C(=O)C[C@]4(C)[C@@H]([C@@](C)(O)C(=O)CCC(C)(C)OC(C)=O)[C@H](OC(=O)COCC)C[C@@]4(C)[C@@H]3C[C@H]3O[C@]32C(C)(C)[C@@H]1OC(=O)COCC,–,> 633,> 633,–,> 633,–,> 633
CC(C)(O)CCC(=O)[C@](C)(O)[C@H]1[C@H](O)C[C@@]2(C)[C@@H]3CC=C4[C@@H](C[C@H](O)[C@@H](O)C4(C)C)[C@]3(C)C(=O)C[C@]12C,<1,31.4,60.6,<1,> 60.6,1.9,> 60.6
CCCC(=O)O[C@@H]1[C@@H](O)C[C@@H]2C(=CC[C@@H]3[C@@]2(C)C(=O)C[C@]2(C)[C@@H]([C@@](C)(O)C(=O)CCC(C)(C)OC(C)=O)[C@H](O)C[C@@]32C)C1(C)C,<1,4.7,6.3,<1,> 6.3,1.3,> 6.3
CC(=O)O[C@H]1C[C@H]2[C@]3(C)C(=O)C[C@]4(C)[C@@H]([C@@](C)(O)C(=O)CCC(C)(C)OC(C)=O)[C@H](OC(C)=O)C[C@@]4(C)[C@@H]3C[C@H]3O[C@]32C(C)(C)[C@@H]1OC(C)=O,–,> 961,> 961,–,> 961,–,> 961
CCOCC(=O)O[C@H]1C[C@H]2[C@]3(C)C(=O)C[C@]4(C)[C@@H]([C@@](C)(O)C(=O)CCC(C)(C)OC(C)=O)[C@H](OC(=O)COCC)C[C@@]4(C)[C@@H]3C[C@@H](O)[C@@]2(OC(=O)c2cccc(Cl)c2)C(C)(C)[C@@H]1OC(=O)COCC,–,> 710,> 710,–,> 710,–,> 710
CCOCC(=O)O[C@H]1C[C@@H]2C(=CC[C@@H]3[C@@]2(C)C(=O)C[C@]2(C)[C@@H]([C@@](C)(O)C(=O)CCC(C)(C)O)[C@H](OC(=O)COCC)C[C@@]32C)C(C)(C)[C@@H]1OC(=O)COCC,<1,84.6,184,1.8,> 184,2.2,101
CC(=O)O[C@H]1C[C@@H]2C(=CC[C@@H]3[C@@]2(C)C(=O)C[C@]2(C)[C@@H]([C@@](C)(O)C(=O)CCC(C)(C)OC(C)=O)[C@H](OC(C)=O)C[C@@]32C)C(C)(C)[C@@H]1OC(C)=O,–,17.3,> 807,–,> 807,>46.6,> 807
CCC(=O)O[C@@H]1[C@@H](O)C[C@@H]2C(=CC[C@@H]3[C@@]2(C)C(=O)C[C@]2(C)[C@@H]([C@@](C)(O)C(=O)CCC(C)(C)OC(C)=O)[C@H](O)C[C@@]32C)C1(C)C,5.9,3.1,100,5.5,17,31.9,18.4
COCC(=O)O[C@H]1C[C@H]2[C@]3(C)C(=O)C[C@]4(C)[C@@H]([C@@](C)(O)C(=O)CCC(C)(C)OC(C)=O)[C@H](OC(=O)COC)C[C@@]4(C)[C@@H]3C[C@H]3O[C@]32C(C)(C)[C@@H]1OC(=O)COC,>1.9,> 1110,> 1110,–,592,–,> 1110
CCOCC(=O)O[C@H]1C[C@@H]2C(=CC[C@@H]3[C@@]2(C)C(=O)C[C@]2(C)[C@@H]([C@@](C)(O)C(=O)CCC(C)(C)OC(=O)COCC)[C@H](OC(=O)COCC)C[C@@]32C)C(C)(C)[C@@H]1OC(=O)COCC,–,81.4,> 1450,>6.4,> 1450,>17.8,225
CC(=O)OC(C)(C)CCC(=O)[C@](C)(O)[C@H]1[C@H](O)C[C@@]2(C)[C@@H]3CC=C4[C@@H](C[C@H](O)[C@@H](O)C4(C)C)[C@]3(C)C(=O)C[C@]12C [HEMSLECIN A],<1,11.4,66.2,<1,> 66.2,5.8,> 66.2
C[C@H](Cn1cnc2c(N)ncnc21)OCP(=O)(O)O [TENOFOVIR ANHYDROUS],>1.5,0.49,> 1740,>1.1,–,>3571.4,1570
CCC(=O)O[C@H]1C[C@H]2[C@]3(C)C(=O)C[C@]4(C)[C@@H]([C@@](C)(O)C(=O)CCC(C)(C)OC(C)=O)[C@H](OC(=O)CC)C[C@@]4(C)[C@@H]3C[C@H]3O[C@]32C(C)(C)[C@@H]1OC(=O)CC,–,> 1670,> 1670,>2.2,> 1670,–,768
CCCC(=O)O[C@H]1C[C@H]2[C@]3(C)C(=O)C[C@]4(C)[C@@H]([C@@](C)(O)C(=O)CCC(C)(C)OC(C)=O)[C@H](OC(=O)CCC)C[C@@]4(C)[C@@H]3C[C@H]3O[C@]32C(C)(C)[C@@H]1OC(=O)CCC,>2,> 618,> 618,–,401,–,> 618
CC(=O)O[C@H]1C[C@@H]2C(=CC[C@@H]3[C@@]2(C)C(=O)C[C@]2(C)[C@@H]([C@@](C)(O)C(=O)CCC(C)(C)OC(C)=O)[C@H](O)C[C@@]32C)C(C)(C)[C@@H]1OC(C)=O,11.7,9.8,546,24.3,46.7,55.6,22.4
CCC(=O)O[C@H]1C[C@@H]2C(=CC[C@@H]3[C@@]2(C)C(=O)C[C@]2(C)[C@@H]([C@@](C)(O)C(=O)CCC(C)(C)OC(C)=O)[C@H](O)C[C@@]32C)C(C)(C)[C@@H]1O,8.7,4.7,126,8.1,14.4,–,15.6

# Source: ChEMBL document CHEMBL2331335, “Synthesis of hemslecin A derivatives: a new class of hepatitis B virus inhibitors” (Bioorg Med Chem Lett, 2013)
